# Calls of active or inactive are those of the source. No cut-off for these calls is given here.
# Tests used:
# Bacillus subtilis [1] = test: Antibacterial activity against penicillin-susceptible Bacillus subtilis ATCC 9372 after 24 hrs by broth microdilution method; assay type: functional; conditions: ATCC 9372, 24 h
# How it was run: (§1)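 MIC by broth microdilution following the NCCLS standard method. Test strains were penicillin-susceptible: B. subtilis ATCC9372, S. aureus ATCC25923, S. pneumoniae ATCC49619 and Streptococcus pyogenes PS.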
# Bacillus subtilis [2] = test: Inhibition of cell division in penicillin-susceptible Bacillus subtilis ATCC 9372 assessed as lowest concentration required to filamentation after 5 hrs by phase-contrast light microscopy analysis; assay type: functional
# How it was run: (§2)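 Cell morphology of B. subtilis ATCC9372 or S. aureus ATCC25923 was examined by phase-contrast light microscopy. The value recorded is the lowest compound concentration at which B. subtilis filamentation or S. aureus ballooning appeared. This is taken as on-target cell division inhibition.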
# Staphylococcus aureus [3] = test: Inhibition of cell division in penicillin-susceptible Staphylococcus aureus ATCC 25923 assessed as lowest concentration required to ballooning after 5 hrs by phase-contrast light microscopy analysis; assay type: functional; how it was run: as §2
# Staphylococcus aureus [4] = test: Antibacterial activity against penicillin-susceptible Staphylococcus aureus ATCC 25923 after 24 hrs by broth microdilution method; assay type: functional; conditions: ATCC 25923, 24 h; how it was run: as §1
# Streptococcus pyogenes = test: Antibacterial activity against penicillin-susceptible Streptococcus pyogenes after 24 hrs by broth microdilution method; assay type: functional; how it was run: as §1
# Staphylococcus aureus [5] = test: Antibacterial activity against […] Staphylococcus aureus ATCC 29213 after 24 hrs by broth microdilution method; assay type: functional; conditions: ATCC 29213, 24 h
# How it was run: (§3)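 MIC by standard broth microdilution following NCCLS recommendations. S. aureus ATCC29213 is a […] strain. The S. aureus PR strain is a penicillin-resistant clinical isolate that has not been characterized. The MIC was taken as the in vitro antibacterial activity value.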
# Staphylococcus aureus [6] = test: Antibacterial activity against penicillin-resistant Staphylococcus aureus clinical isolate after 24 hrs by broth microdilution method; assay type: functional; how it was run: as §3
# Streptococcus pneumoniae = test: Antibacterial activity against penicillin-susceptible Streptococcus pneumoniae ATCC 49619 after 24 hrs by broth microdilution method; assay type: functional; conditions: ATCC 49619, 24 h; how it was run: as §1
# Bacillus subtilis [7] = test: Inhibition of cell division in penicillin-susceptible Bacillus subtilis ATCC 9372 at 2048 to 4096 ug/ml after 5 hrs by phase-contrast light microscopy analysis; assay type: functional, organism-based
# Bacillus subtilis [8] = test: Ratio of compound MIC to 3-MBA MIC for penicillin-susceptible Bacillus subtilis ATCC 9372; assay type: functional
# Bacillus subtilis [9] = test: Ratio of compound to 3-MBA for inhibition of cell division in penicillin-susceptible Bacillus subtilis ATCC 9372; assay type: functional
# Staphylococcus aureus [10] = test: Ratio of compound MIC to 3-MBA MIC for penicillin-susceptible Staphylococcus aureus ATCC 25923; assay type: functional
# Staphylococcus aureus [11] = test: Ratio of compound MIC to 3-MBA MIC for penicillin-resistant Staphylococcus aureus clinical isolate; assay type: functional
# Staphylococcus aureus [12] = test: Inhibition of cell division in penicillin-susceptible Staphylococcus aureus ATCC 25923 at 2048 to 4096 ug/ml after 5 hrs by phase-contrast light microscopy analysis; assay type: functional, organism-based
Compound,MIC (Bacillus subtilis [1]),INH (Bacillus subtilis [2]),INH (Staphylococcus aureus [3]),MIC (Staphylococcus aureus [4]),MIC (Streptococcus pyogenes),MIC (Staphylococcus aureus [5]),MIC (Staphylococcus aureus [6]),MIC (Streptococcus pneumoniae),inhibition (Bacillus subtilis [7]),Ratio (Bacillus subtilis [8]),Ratio (Bacillus subtilis [9]),Ratio (Staphylococcus aureus [10]),Ratio (Staphylococcus aureus [11]),inhibition (Staphylococcus aureus [12])
CCCOCCCCCOc1cccc(C(N)=O)c1,32 µg/mL,8 µg/mL,32 µg/mL,16 µg/mL,> 128 µg/mL,32 µg/mL,32 µg/mL,> 128 µg/mL,,,,,,
CCOCCCCCOc1cccc(C(N)=O)c1,64 µg/mL,64 µg/mL,128 µg/mL,64 µg/mL,> 128 µg/mL,64 µg/mL,64 µg/mL,> 128 µg/mL,,,,,,
NC(=O)c1cccc(OCCCCl)c1,128 µg/mL,64 µg/mL,64 µg/mL,64 µg/mL,> 128 µg/mL,64 µg/mL,64 µg/mL,> 128 µg/mL,,,,,,
NC(=O)c1cccc(OCCCCn2cncn2)c1,1020 µg/mL,,1024 µg/mL,1020 µg/mL,> 128 µg/mL,> 128 µg/mL,> 128 µg/mL,> 128 µg/mL,inactive,,,,,
NC(=O)c1cccc(OCCCSc2nc3ccccc3[nH]2)c1,16 µg/mL,4 µg/mL,512 µg/mL,1020 µg/mL,> 128 µg/mL,> 128 µg/mL,> 128 µg/mL,> 128 µg/mL,,,,,,
NC(=O)c1cccc(OCCCCOc2ccccc2)c1,64 µg/mL,32 µg/mL,512 µg/mL,1020 µg/mL,> 128 µg/mL,> 128 µg/mL,> 128 µg/mL,128 µg/mL,,,,,,
NC(=O)c1cccc(OCCCCCCl)c1,64 µg/mL,32 µg/mL,32 µg/mL,32 µg/mL,> 128 µg/mL,32 µg/mL,32 µg/mL,> 128 µg/mL,,,,,,
NC(=O)c1cccc(OCCCBr)c1,128 µg/mL,128 µg/mL,32 µg/mL,64 µg/mL,> 128 µg/mL,64 µg/mL,128 µg/mL,> 128 µg/mL,,,,,,
NC(=O)c1cccc(OCCCCOc2ccc([N+](=O)[O-])cc2)c1,32 µg/mL,32 µg/mL,512 µg/mL,1020 µg/mL,> 128 µg/mL,> 128 µg/mL,> 128 µg/mL,> 128 µg/mL,,,,,,
NC(=O)c1cccc(OCCCSc2nc3ccccc3s2)c1,512 µg/mL,512 µg/mL,256 µg/mL,512 µg/mL,> 128 µg/mL,> 128 µg/mL,> 128 µg/mL,> 128 µg/mL,,,,,,
NC(=O)c1cccc(O)c1,512 µg/mL,4096 µg/mL,4096 µg/mL,4100 µg/mL,> 128 µg/mL,4100 µg/mL,4100 µg/mL,> 128 µg/mL,,,,,,
NC(=O)c1cccc(OCCCCCCCl)c1,16 µg/mL,4 µg/mL,32 µg/mL,32 µg/mL,> 128 µg/mL,64 µg/mL,32 µg/mL,> 128 µg/mL,,256,128,,,
NC(=O)c1cccc(OCCCCCCBr)c1,32 µg/mL,16 µg/mL,64 µg/mL,64 µg/mL,> 128 µg/mL,64 µg/mL,64 µg/mL,> 128 µg/mL,,,,,,
NC(=O)c1cccc(OCCCOc2ccc([N+](=O)[O-])cc2)c1,4 µg/mL,4 µg/mL,512 µg/mL,1020 µg/mL,> 128 µg/mL,> 128 µg/mL,> 128 µg/mL,> 128 µg/mL,,,,,,
NC(=O)c1cccc(OCCCCBr)c1,16 µg/mL,8 µg/mL,8 µg/mL,8 µg/mL,> 128 µg/mL,8 µg/mL,8 µg/mL,> 128 µg/mL,,256,,256,512,
NC(=O)c1cccc(OCCCOc2ccc(Cl)cc2)c1,16 µg/mL,4 µg/mL,512 µg/mL,1020 µg/mL,> 128 µg/mL,> 128 µg/mL,> 128 µg/mL,> 128 µg/mL,,,,,,
NC(=O)c1cccc(OCCCCSc2nc3ccccc3s2)c1,128 µg/mL,128 µg/mL,512 µg/mL,1020 µg/mL,> 128 µg/mL,> 128 µg/mL,> 128 µg/mL,> 128 µg/mL,,,,,,
CCCCOCCCCCOc1cccc(C(N)=O)c1,8 µg/mL,8 µg/mL,16 µg/mL,8 µg/mL,> 128 µg/mL,4 µg/mL,8 µg/mL,> 128 µg/mL,,512,,256,,
Cc1nc2ccccc2n1CCCCOc1cccc(C(N)=O)c1,1020 µg/mL,,,1020 µg/mL,> 128 µg/mL,> 128 µg/mL,> 128 µg/mL,> 128 µg/mL,inactive,,,,,inactive
COc1cccc(C(N)=O)c1,4100 µg/mL,512 µg/mL,,2050 µg/mL,> 128 µg/mL,2050 µg/mL,4100 µg/mL,> 128 µg/mL,,,,,,inactive
NC(=O)c1cccc(OCCCCCBr)c1,64 µg/mL,32 µg/mL,64 µg/mL,32 µg/mL,> 128 µg/mL,16 µg/mL,32 µg/mL,> 128 µg/mL,,,,,,
NC(=O)c1cccc(OCCBr)c1,128 µg/mL,64 µg/mL,16 µg/mL,64 µg/mL,> 128 µg/mL,128 µg/mL,128 µg/mL,> 128 µg/mL,,,,,,
NC(=O)c1cccc(OCCCOc2ccccc2)c1,32 µg/mL,8 µg/mL,1024 µg/mL,1020 µg/mL,> 128 µg/mL,> 128 µg/mL,> 128 µg/mL,> 128 µg/mL,,,,,,
COc1ccc(OCCCCOc2cccc(C(N)=O)c2)cc1,1020 µg/mL,32 µg/mL,,4100 µg/mL,> 128 µg/mL,> 128 µg/mL,> 128 µg/mL,> 128 µg/mL,,,,,,inactive
COc1ccc(OCCCOc2cccc(C(N)=O)c2)cc1,1020 µg/mL,1024 µg/mL,512 µg/mL,1020 µg/mL,> 128 µg/mL,> 128 µg/mL,> 128 µg/mL,> 128 µg/mL,,,,,,
NC(=O)c1cccc(OCCCCCl)c1,32 µg/mL,16 µg/mL,32 µg/mL,8 µg/mL,> 128 µg/mL,8 µg/mL,8 µg/mL,> 128 µg/mL,,,,256,512,
NC(=O)c1cccc(OCCCn2cncn2)c1,32 µg/mL,16 µg/mL,1024 µg/mL,2050 µg/mL,> 128 µg/mL,> 128 µg/mL,> 128 µg/mL,> 128 µg/mL,,,,,,
NC(=O)c1cccc(OCCSc2nc3ccccc3s2)c1,32 µg/mL,16 µg/mL,1024 µg/mL,2050 µg/mL,> 128 µg/mL,> 128 µg/mL,> 128 µg/mL,> 128 µg/mL,,,,,,
NC(=O)c1cccc(OCCCCOc2ccc(Cl)cc2)c1,0.5 µg/mL,0.25 µg/mL,256 µg/mL,1020 µg/mL,> 128 µg/mL,> 128 µg/mL,> 128 µg/mL,> 128 µg/mL,,,,,,
NC(=O)c1cccc(OCCCCn2ccnc2)c1,128 µg/mL,128 µg/mL,128 µg/mL,256 µg/mL,> 128 µg/mL,> 128 µg/mL,> 128 µg/mL,> 128 µg/mL,,,,,,

# Source: ChEMBL document CHEMBL2401679, “Synthesis and on-target antibacterial activity of novel 3-elongated arylalkoxybenzamide derivatives as inhibitors of the bacterial cell division protein FtsZ” (2013)
